Measured values published in paper PMC3442410 (Molecular Biology of the Cell, 2012).
Residue numbers refer to the chain shown, from its start.

Key:
OSBP [1] = target: T1, OSBP (Oryctolagus cuniculus, UniProt P16258); assay: Direct extraction of radiolabeled PI or PI; format: binding, rabbit; settings: OSBP 50 pmol; liposomes with 0.5 mol% [32P]PI(4)P; compared with [3H]PI
T1 sequence (P16258 1-809): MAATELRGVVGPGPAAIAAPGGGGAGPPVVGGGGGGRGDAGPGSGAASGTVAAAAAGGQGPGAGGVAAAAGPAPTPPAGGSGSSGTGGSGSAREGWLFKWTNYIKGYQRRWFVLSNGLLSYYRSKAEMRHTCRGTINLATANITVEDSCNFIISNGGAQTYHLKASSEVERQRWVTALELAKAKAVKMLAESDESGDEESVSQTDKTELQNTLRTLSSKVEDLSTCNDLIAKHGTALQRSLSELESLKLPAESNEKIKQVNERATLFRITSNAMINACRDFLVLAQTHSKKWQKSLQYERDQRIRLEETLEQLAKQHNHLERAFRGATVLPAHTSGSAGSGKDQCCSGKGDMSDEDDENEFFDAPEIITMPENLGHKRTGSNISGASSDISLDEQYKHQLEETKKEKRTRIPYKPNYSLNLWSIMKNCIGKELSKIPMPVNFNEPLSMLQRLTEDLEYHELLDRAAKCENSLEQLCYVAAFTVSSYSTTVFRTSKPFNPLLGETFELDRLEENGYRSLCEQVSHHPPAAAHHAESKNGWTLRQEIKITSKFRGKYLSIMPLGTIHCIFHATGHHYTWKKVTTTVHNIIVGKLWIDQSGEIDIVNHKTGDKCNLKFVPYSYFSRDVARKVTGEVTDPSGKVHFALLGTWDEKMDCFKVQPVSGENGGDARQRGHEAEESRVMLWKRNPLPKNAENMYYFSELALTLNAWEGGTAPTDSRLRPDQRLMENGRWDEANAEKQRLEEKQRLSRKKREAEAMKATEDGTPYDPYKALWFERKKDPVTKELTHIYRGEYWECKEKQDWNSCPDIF

OSBP [2] = target: T1, OSBP; assay: Specific binding of [3H]25OH by purified OSBP; parameters: species or system rabbit
Method in brief: (§1)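 His-tagged (C-terminal V5-His) rabbit OSBP or mutant expressed in Sf21 cells by baculovirus, purified and kept in Tris-HCl pH 7.4/250 mM NaCl. 12 pmol protein incubated with [3H]25OH in 10 mM HEPES pH 7.4, 100 mM KCl, 2% polyvinyl alcohol at 4°C, 16 h. Charcoal-dextran added for 30 min, then spun 10,000 × g, 10 min. Supernatant bound sterol counted by scintillation. Specific binding is total minus binding with 40-fold excess unlabeled 25OH.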

OSBP-S381A = target: T2, OSBP-S381A (Oryctolagus cuniculus, UniProt P16258, S381A); assay: Specific binding of [3H]25OH by purified OSBP-S381A; parameters: species or system rabbit
T2 sequence (P16258 1-809 S381A): T1 sequence (P16258 1-809) with S381A
Method in brief: as §1

OSBP-S3E = target: T3, OSBP-S3E (Oryctolagus cuniculus, UniProt P16258, S381E/S384E/S387E); assay: Specific binding of [3H]25OH by purified OSBP-S3E; parameters: species or system rabbit
T3 sequence (P16258 2-809 S381E/S384E/S387E limits assumed): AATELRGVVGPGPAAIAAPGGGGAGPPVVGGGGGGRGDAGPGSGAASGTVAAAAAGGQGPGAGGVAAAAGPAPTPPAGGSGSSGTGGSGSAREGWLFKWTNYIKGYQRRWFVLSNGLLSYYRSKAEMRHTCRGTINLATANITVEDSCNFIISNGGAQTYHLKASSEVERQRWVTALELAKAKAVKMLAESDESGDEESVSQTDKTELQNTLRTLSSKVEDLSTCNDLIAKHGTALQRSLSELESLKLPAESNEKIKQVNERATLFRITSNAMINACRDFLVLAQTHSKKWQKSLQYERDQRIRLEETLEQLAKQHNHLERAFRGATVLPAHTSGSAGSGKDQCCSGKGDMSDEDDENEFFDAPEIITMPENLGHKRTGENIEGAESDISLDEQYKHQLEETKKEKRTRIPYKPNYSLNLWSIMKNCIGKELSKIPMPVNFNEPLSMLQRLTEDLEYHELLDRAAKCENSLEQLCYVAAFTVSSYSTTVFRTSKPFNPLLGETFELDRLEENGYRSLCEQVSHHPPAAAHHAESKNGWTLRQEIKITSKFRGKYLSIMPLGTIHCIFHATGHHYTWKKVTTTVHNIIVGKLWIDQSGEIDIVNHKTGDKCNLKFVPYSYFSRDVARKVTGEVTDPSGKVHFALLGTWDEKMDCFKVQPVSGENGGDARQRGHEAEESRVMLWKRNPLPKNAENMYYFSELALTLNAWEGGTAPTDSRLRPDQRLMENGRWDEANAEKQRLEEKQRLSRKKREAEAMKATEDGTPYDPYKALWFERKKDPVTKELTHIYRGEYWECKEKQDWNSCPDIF
Method in brief: as §1

OSBP-S5E = target: T4, OSBP-S5E (Oryctolagus cuniculus, UniProt P16258, S381E/S384E/S387E/S388E/S391E); assay: Specific binding of [3H]25OH by purified OSBP-S5E; parameters: species or system rabbit
T4 sequence (P16258 1-809 S381E/S384E/S387E/S388E/S391E): T1 sequence (P16258 1-809) with S381E, S384E, S387E, S388E, S391E
Method in brief: as §1

SM synthesis = assay: 25OH-activated SM synthesis; format: cell-based, CHO cells; settings: 25OH 6 μM, 6 h
Method in brief: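 OSBP-deficient CHO cells (stable lentiviral shOSBP) grown in DMEM with 5% fetal calf serum, transiently transfected for 48 h (Lipofectamine 2000) with OSBP constructs carrying three silent shRNA-resistant mutations. Cells then treated with 25OH (6 μM) or solvent control for 6 h. SM and ceramide synthesis measured by [3H]serine incorporation. Mean and SEM of three experiments.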

[3] = [3H]25OH, 12 pmol protein, 4°C, 16 h

| extraction from liposomes into supernatant (OSBP [1]) | Kd (OSBP [2]) [nM] | Bmax (OSBP [2]; [3]) | Kd (OSBP-S381A) [nM] | Bmax (OSBP-S381A; [3]) | Kd (OSBP-S3E) [nM] | Bmax (OSBP-S3E; [3]) | Kd (OSBP-S5E) [nM] | binding capacity (Bmax) (OSBP-S5E; [3]) | Compound | activation of SM synthesis (SM synthesis; deficient CHO cells expressing S381A/S3A, S5E/S3D or S5E/S3A double mutants) [fold] | activation of SM synthesis (SM synthesis; deficient CHO cells expressing wild-type OSBP) [fold] |
| --- | --- | --- | --- | --- | --- | --- | --- | --- | --- | --- | --- |
| extracted significantly more | – | – | – | – | – | – | – | – | phosphatidylinositol 4-phosphate [PI(4)P] | – | – |
| – | 28 ± 5 | 0.63 ± 0.05 | 51 ± 12 | 0.68 ± 0.11 | 58 ± 14 | 0.49 ± 0.15 | 35 ± 9 | 2.0 ± 0.26 | C[C@H](CCCC(C)(C)O)[C@H]1CC[C@H]2[C@@H]3CC=C4C[C@@H](O)CC[C@]4(C)[C@H]3CC[C@]12C [25OH, 25-hydroxycholesterol] | 2.5 | 2.5 |
